Measurements reported in ChEMBL document CHEMBL1122175, “Pentasubstituted quercetin analogues as selective inhibitors of particulate 3':5'-cyclic-AMP phosphodiesterase from rat brain” (J Med Chem, 1982).

Legend:
[1] = Inhibition of rat brain particulate cAMP phosphodiesterase (Inactive)
In short: (§1)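 The particulate enzyme was the washed high-speed pellet, rehomogenized in sucrose buffer, then resuspended and dialyzed overnight in 20 mM Tris-HCl pH 7.5, 1 mM MgCl2, 0.1 mM DTT, and stored at -20 °C. Hydrolysis of 0.25 µM cAMP or cGMP was assayed at 30 °C in triplicate.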

[2] = Inhibition of rat brain cytosolic cAMP phosphodiesterase (Inactive)
In short: (§2)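 Rat brains without cerebellum were homogenized in 0.32 M sucrose, 5 mM Tris-HCl pH 7.5, 1 mM MgCl2, 0.1 mM DTT. After a 1000g spin and a high-speed spin, the supernatant was dialyzed overnight against 20 mM Tris-HCl pH 7.5, 1 mM MgCl2, 0.1 mM DTT. Assay used 0.25 µM cAMP or cGMP in triplicate at 30 °C.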

[3] = molecular target: T1, cGMP-dependent 3',5'-cyclic phosphodiesterase (Rattus norvegicus, UniProt Q01062); assay: Inhibition of rat brain particulate cGMP phosphodiesterase (Inactive); in short: as §1
T1 sequence (Q01062 whole entry): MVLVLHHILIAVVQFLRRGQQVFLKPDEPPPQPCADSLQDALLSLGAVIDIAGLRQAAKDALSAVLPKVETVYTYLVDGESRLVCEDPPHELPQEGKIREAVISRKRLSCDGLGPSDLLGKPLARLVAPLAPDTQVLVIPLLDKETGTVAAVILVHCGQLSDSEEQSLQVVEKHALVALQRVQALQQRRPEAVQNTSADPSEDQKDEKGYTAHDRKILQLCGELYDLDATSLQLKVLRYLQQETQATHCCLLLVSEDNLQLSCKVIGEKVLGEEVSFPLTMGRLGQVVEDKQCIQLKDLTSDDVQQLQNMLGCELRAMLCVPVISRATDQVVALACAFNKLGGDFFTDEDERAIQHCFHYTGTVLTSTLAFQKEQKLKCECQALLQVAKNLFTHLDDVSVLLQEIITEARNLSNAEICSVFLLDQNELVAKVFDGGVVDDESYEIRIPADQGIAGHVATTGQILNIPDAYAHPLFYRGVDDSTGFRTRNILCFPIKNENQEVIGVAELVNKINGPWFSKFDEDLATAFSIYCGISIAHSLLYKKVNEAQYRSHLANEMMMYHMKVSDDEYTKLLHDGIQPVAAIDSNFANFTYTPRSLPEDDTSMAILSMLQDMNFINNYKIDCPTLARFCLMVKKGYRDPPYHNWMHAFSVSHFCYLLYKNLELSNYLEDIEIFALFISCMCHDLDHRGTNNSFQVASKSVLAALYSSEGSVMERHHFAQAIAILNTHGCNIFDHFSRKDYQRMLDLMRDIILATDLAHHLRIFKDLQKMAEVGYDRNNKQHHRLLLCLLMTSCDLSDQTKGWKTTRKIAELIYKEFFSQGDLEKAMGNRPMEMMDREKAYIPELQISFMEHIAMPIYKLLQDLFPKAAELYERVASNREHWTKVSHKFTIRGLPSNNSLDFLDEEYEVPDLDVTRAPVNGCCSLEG

[4] = molecular target: T1, cGMP-dependent 3',5'-cyclic phosphodiesterase; assay: Inhibition of rat brain particulate cGMP phosphodiesterase; in short: as §1
Phosphodiesterase 1 = Phosphodiesterase 1 (Rattus norvegicus, UniProt Q63421+Q9EPR9+Q01066); assay: Inhibition of rat brain cytosolic cGMP phosphodiesterase; in short: as §2
Rattus norvegicus [5] = species on record: Rattus norvegicus; assay: Relative inhibition of cAMP and cGMP hydrolysis by particulate phosphodiesterase
[6] = Inhibition of rat brain particulate cAMP phosphodiesterase; conditions: read-out: I 50
[7] = Inhibition of rat brain cytosolic cAMP phosphodiesterase; conditions: read-out: I 50; in short: as §2
Rattus norvegicus [8] = species on record: Rattus norvegicus; assay: Relative inhibition of cAMP and cGMP hydrolysis by cytosolic phosphodiesterase
[9] = Inhibition of rat brain particulate cAMP phosphodiesterase; conditions: read-out: I50; in short: as §1
[10] = molecular target: T1, cGMP-dependent 3',5'-cyclic phosphodiesterase; assay: Inhibition of rat brain particulate cGMP phosphodiesterase (inactive); in short: as §1
[11] = Inhibition of rat brain cytosolic cAMP phosphodiesterase (inactive); in short: as §2
[12] = Inhibition of rat brain particulate cAMP phosphodiesterase (inactive); in short: as §1

| Compound | I 50 [2] | I 50 [3] | IC50 ([4]; read-out: I 50) | I 50 (Phosphodiesterase 1) | Ratio (Rattus norvegicus [5]) | IC50 [6] | IC50 [7] | Ratio (Rattus norvegicus [8]) | other results |
| --- | --- | --- | --- | --- | --- | --- | --- | --- | --- |
| CCOC(=O)COc1c(-c2ccc(OCC)c(OCC)c2)oc2cc(OCC)cc(OCC)c2c1=O | Not Active | Not Active | – | – | – | – | – | – | I 50 [1]: Not Active |
| O=c1c(OCCBr)c(-c2ccc(OCCBr)c(OCCBr)c2)oc2cc(OCCBr)cc(OCCBr)c12 | – | – | 24.5 µM | 10000 µM | 0.73 | 18 µM | 500 µM | 0.05 | – |
| CCOc1cc(OCC)c2c(=O)c(OCCO)c(-c3ccc(OCC)c(OCC)c3)oc2c1 | Not Active | Not Active | – | – | – | – | – | – | I 50 [1]: Not Active |
| CCOc1cc(OCC)c2c(=O)c(OCC)c(-c3ccc(OCC)c(OCC)c3)oc2c1 | – | – | 350 µM | > 10000 µM | 0.02 | 7.7 µM | 70 µM | < 0.007 | – |
| CCCOc1ccccc1-c1nc2[nH]nnc2c(=O)[nH]1 [ZAPRINAST] | – | – | – | 93.3 µM | 1.17 | – | 66.1 µM | 0.71 | IC50 [9]: 74.1 µM |
| CCCOc1cc(OCCC)c2c(=O)c(OCCC)c(-c3ccc(OCCC)c(OCCC)c3)oc2c1 | Not Active | Not Active | – | – | – | – | – | – | I 50 [1]: Not Active |
| O=c1c(O)c(-c2ccc(O)c(O)c2)oc2cc(O)cc(O)c12 [QUERCETIN] | – | – | 81.3 µM | 275 µM | 0.24 | 20 µM | 87 µM | 0.32 | – |
| CC(=O)Oc1cc(OC(C)=O)c2c(=O)c(OC(C)=O)c(-c3ccc(OC(C)=O)c(OC(C)=O)c3)oc2c1 | – | – | 275 µM | – | 0.46 | 126 µM | 355 µM | – | – |
| COc1cc(OC)c2c(=O)c(OC)c(-c3ccc(OC)c(OC)c3)oc2c1 | – | – | 96 µM | > 1000 µM | 0.1 | 10.2 µM | 6.3 µM | < 0.008 | – |
| O=c1c(OCCO)c(-c2ccc(OCCO)c(OCCO)c2)oc2cc(OCCO)cc(OCCO)c12 | – | – | 1300 µM | 2800 µM | 0.05 | 69 µM | 470 µM | 0.17 | – |
| CCOc1cc(OCC)c2c(=O)c(OCC(=O)O)c(-c3ccc(OCC)c(OCC)c3)oc2c1 | – | – | 71 µM | > 1000 µM | 0.31 | 22 µM | 10 µM | < 0.01 | – |
| CCCCOc1cc(CC2CNC(=O)N2)ccc1OC (stereo not drawn) [RO-201724] | – | – | 10000 µM | > 1000 µM | 0.007 | 74.1 µM | 1660 µM | 0.16 | – |
| CCOc1cc(O)c2c(=O)c(OCC)c(-c3ccc(OCC)c(OCC)c3)oc2c1 | Not Active | Not Active | – | – | – | – | – | – | I 50 [1]: Not Active |
| CCOc1cc(OCC)c2c(=O)c(OCCN(CC)CC)c(-c3ccc(OCC)c(OCC)c3)oc2c1 | – | – | – | 47 µM | 0.16 | – | 37 µM | 0.79 | IC50 ([4]; read-out: I50): 126 µM; IC50 [9]: 20 µM |
| CCOc1cc(OCCBr)c2c(=O)c(OCC)c(-c3ccc(OCC)c(OCC)c3)oc2c1 | – | – | 96 µM | > 1000 µM | 0.18 | 17 µM | 40 µM | < 0.04 | – |
| CCOc1cc(OCC)c2c(=O)c(O)c(-c3ccc(OCC)c(OCC)c3)oc2c1 | Not Active | Not Active | – | – | – | – | – | – | I 50 [1]: Not Active |
| CCCC(=O)Oc1cc(OC(=O)CCC)c2c(=O)c(OC(=O)CCC)c(-c3ccc(OC(=O)CCC)c(OC(=O)CCC)c3)oc2c1 | Not Active | Not Active | – | – | – | – | – | – | I 50 [1]: Not Active |
| CCC(=O)Oc1cc(OC(=O)CC)c2c(=O)c(OC(=O)CC)c(-c3ccc(OC(=O)CC)c(OC(=O)CC)c3)oc2c1 | Not Active | Not Active | – | – | – | – | – | – | – |
| CCOC(=O)COc1cc(OCC(=O)OCC)c2c(=O)c(OCC(=O)OCC)c(-c3ccc(OCC(=O)OCC)c(OCC(=O)OCC)c3)oc2c1 | Not Active | Not Active | – | – | – | – | – | – | I 50 [1]: Not Active |
| O=C(O)COc1cc(OCC(=O)O)c2c(=O)c(OCC(=O)O)c(-c3ccc(OCC(=O)O)c(OCC(=O)O)c3)oc2c1 | – | – | – | – | – | – | – | – | I 50 [10]: Not Active; I 50 [11]: Not Active; I 50 [12]: Not Active |
| CCCOc1ccccc1-c1nc2nn[nH]c2c(=O)[nH]1 [ZAPRINAST] | – | – | – | – | – | – | – | – | IC50 ([4]; read-out: I50): 63.1 µM |
| CCOC(=O)COc1cc(OCC)cc2oc(-c3ccc(OCC)c(OCC)c3)c(OCC)c(=O)c12 | – | – | 700 µM | > 1000 µM | 0.01 | 8.3 µM | 80 µM | < 0.08 | – |
| CCOc1cc(OCC(=O)O)c2c(=O)c(OCC)c(-c3ccc(OCC)c(OCC)c3)oc2c1 | – | – | 48 µM | 63 µM | 0.32 | 16 µM | 20 µM | 0.32 | – |
| CCOc1cc(OCCN(CC)CC)c2c(=O)c(OCC)c(-c3ccc(OCC)c(OCC)c3)oc2c1 | – | – | – | 58 µM | 0.11 | – | 35 µM | 0.6 | IC50 ([4]; read-out: I50): 80 µM; IC50 [9]: 10 µM |
